Experimental data as given in ChEMBL document CHEMBL4706601, “The endocannabinoid system dual-target ligand N-cycloheptyl-1,2-dihydro-5-bromo-1-(4-fluorobenzyl)-6-methyl-2-oxo-pyridine-3-carboxamide improves disease severity in a mouse model of multiple sclerosis” (Eur J Med Chem, 2020).
The source made the active and inactive calls.

Key:
[1] = biological target: Cannabinoid receptor 1 (Rattus norvegicus) (UniProt P20272); assay: Agonist activity at CB1R in Sprague-Dawley rat hippocampal synaptosomes assessed as inhibition of 4-AP evoked glutamate release at 10 uM preincubated for 8 mins followed by 4-AP addition in presence of 1 uM CB2R antagonist, SR144528 by HPLC analysis; format: subcellular; conditions: Hippocampus, filed as agonist
Cannabinoid receptor 1 (Rattus norvegicus), sequence (P20272 whole entry, the tested form may be a part): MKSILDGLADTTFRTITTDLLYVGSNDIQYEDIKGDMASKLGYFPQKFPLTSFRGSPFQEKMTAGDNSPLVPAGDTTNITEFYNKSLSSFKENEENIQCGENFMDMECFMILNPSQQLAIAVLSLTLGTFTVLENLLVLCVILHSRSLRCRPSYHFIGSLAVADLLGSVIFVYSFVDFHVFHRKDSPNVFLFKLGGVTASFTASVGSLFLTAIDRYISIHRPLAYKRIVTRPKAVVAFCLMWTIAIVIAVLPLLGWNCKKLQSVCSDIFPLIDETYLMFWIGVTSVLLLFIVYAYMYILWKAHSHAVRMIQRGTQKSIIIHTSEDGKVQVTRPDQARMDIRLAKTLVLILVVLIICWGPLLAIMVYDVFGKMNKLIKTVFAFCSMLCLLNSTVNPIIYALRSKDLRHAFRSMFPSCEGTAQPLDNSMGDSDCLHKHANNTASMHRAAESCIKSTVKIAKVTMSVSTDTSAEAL
In short: (§1)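 Rat (male Sprague Dawley, 200-250 g) hippocampal synaptosomes from Percoll gradient, superfused at 37 °C (0.5 ml/min); 4-AP 600 μM for 2 min. Compounds and antagonists (SR141716A, SR144528, 1 μM) added 8 min before 4-AP and kept during it; basal effects tested by 2-min exposure alone. Endogenous glutamate by HPLC as pmol/mg protein; overflow = stimulated minus basal in control chambers; n = 3–9, triplicate.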

[2] = biological target: Cannabinoid receptor 1 (Rattus norvegicus) (UniProt P20272); assay: Agonist activity at CB1R in Sprague-Dawley rat hippocampal synaptosomes assessed as inhibition of 4-AP evoked glutamate release at 10 uM preincubated for 8 mins followed by 4-AP addition by HPLC analysis; format: subcellular; conditions: Hippocampus, filed as agonist; in short: as §1
[3] = biological target: T1, Monoacylglycerol lipase ABHD6 (Homo sapiens, UniProt Q9BV23); assay: Inhibition of human ABHD6 expressed in HEK293 cells using 2-OG as substrate preincubated for 30 mins followed by substrate addition and measured after 5 mins by liquid scintillation spectroscopy; format: cell-based
T1 sequence (Q9BV23 whole entry): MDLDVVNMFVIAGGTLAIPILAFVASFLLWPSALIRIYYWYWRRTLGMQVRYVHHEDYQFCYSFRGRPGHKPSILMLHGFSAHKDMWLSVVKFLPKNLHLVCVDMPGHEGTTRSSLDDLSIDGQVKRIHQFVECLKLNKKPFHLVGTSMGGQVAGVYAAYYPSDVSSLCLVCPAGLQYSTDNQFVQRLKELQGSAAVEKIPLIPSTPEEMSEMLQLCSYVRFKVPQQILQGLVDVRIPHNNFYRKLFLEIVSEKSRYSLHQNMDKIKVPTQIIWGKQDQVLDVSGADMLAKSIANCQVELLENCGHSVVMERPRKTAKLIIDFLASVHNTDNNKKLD
In short: (§2)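 Homogenates (40 µg) from HEK293 stably expressing hABHD6 or hABHD12 pre-incubated with compound 30 min at 37 °C in […], 0.1% BSA, pH 7.6; then 10 μM 2-OG for 5 min at 37 °C. Aqueous phase tritium counted after CHCl3:MeOH stop; no-enzyme blanks and non-transfected HEK293 hydrolysis subtracted. Controls WWL70 10 μM, THL 20 μM.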

Homo sapiens = species on record: Homo sapiens; assay: Selectivity index, ratio of Ki for human CB1R expressed in CHO cell membranes to Ki for human CB2R expressed in CHO cell membranes; format: cell-based
[4] = biological target: T2, Lysophosphatidylserine lipase ABHD12 (Homo sapiens, UniProt Q8N2K0); assay: Inhibition of human ABHD12 expressed in HEK293 cells using 2-OG as substrate preincubated for 30 mins followed by substrate addition and measured after 5 mins by liquid scintillation spectroscopy; format: cell-based; in short: as §2
T2 sequence (Q8N2K0 whole entry): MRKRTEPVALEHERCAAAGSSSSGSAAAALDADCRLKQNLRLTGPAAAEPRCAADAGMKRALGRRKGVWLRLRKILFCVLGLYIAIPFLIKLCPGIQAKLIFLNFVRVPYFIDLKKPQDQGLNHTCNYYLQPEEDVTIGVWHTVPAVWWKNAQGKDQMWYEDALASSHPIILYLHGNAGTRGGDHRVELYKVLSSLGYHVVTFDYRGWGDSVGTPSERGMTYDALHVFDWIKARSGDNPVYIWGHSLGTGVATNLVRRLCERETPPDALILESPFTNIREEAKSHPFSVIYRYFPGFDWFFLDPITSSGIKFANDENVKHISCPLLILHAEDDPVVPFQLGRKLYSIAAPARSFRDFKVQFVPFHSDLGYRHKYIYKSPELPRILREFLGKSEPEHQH

Cannabinoid receptor 2 [5] = biological target: T3, Cannabinoid receptor 2 (Homo sapiens, UniProt P34972); assay: Displacement of [3H]CP55940 from recombinant human CB2R expressed in CHO cell membranes incubated for 90 mins; parameters: species or system Membrane
T3 sequence (P34972 whole entry): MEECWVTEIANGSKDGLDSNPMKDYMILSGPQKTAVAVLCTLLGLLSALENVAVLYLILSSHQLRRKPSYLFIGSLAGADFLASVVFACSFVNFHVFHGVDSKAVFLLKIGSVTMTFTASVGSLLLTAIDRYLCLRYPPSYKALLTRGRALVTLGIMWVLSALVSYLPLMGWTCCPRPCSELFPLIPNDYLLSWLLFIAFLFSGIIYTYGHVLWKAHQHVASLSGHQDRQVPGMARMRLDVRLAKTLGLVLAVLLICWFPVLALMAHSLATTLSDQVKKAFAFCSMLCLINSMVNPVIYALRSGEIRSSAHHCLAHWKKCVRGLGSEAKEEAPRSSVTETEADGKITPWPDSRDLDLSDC

[6] = biological target: T4, Fatty-acid amide hydrolase 1 (Homo sapiens, UniProt O00519); assay: Inhibition of FAAH in human U937 cells using [ethanolamine-1-3H]AEA as substrate preincubated for 15 mins followed by substrate addition and measured after 15 mins by liquid scintillation spectroscopy; format: cell-based, U-937
T4 sequence (O00519 whole entry): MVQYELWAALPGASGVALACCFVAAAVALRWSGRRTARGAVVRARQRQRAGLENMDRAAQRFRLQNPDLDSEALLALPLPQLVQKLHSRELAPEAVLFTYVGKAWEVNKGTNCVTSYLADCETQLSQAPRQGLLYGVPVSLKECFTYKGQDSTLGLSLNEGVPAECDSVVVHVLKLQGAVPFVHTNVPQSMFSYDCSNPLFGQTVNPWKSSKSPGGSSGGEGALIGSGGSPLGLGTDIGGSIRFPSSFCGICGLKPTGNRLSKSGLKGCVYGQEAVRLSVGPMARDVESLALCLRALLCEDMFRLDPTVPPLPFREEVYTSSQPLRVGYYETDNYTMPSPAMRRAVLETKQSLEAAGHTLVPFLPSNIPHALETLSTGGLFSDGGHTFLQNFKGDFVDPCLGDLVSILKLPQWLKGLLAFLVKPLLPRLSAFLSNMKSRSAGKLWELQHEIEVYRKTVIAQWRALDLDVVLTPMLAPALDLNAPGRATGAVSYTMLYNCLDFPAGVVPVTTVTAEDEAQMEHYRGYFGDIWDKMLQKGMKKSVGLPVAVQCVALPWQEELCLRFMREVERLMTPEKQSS
In short: (§3)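 Intact U937 cells, 10^6 per condition, pre-incubated with compound 15 min at 37 °C with shaking (screen at 10 μM; full curves for hits). Substrate: 1 μM AEA with 1 nM [3H]AEA (FAAH) or 10 μM 2-OG with 5 nM [3H]2-OG (MAGL), 15 min at 37 °C. Stopped with CHCl3:MeOH 1:1, aqueous tritium counted; mean ± SD, ≥3 experiments in triplicate.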

Cannabinoid receptor 1 [7] = biological target: T5, Cannabinoid receptor 1 (Homo sapiens, UniProt P21554); assay: Displacement of [3H]CP55940 from recombinant human CB1R expressed in CHO cell membranes incubated for 90 mins; parameters: species or system Membrane
T5 sequence (P21554 whole entry): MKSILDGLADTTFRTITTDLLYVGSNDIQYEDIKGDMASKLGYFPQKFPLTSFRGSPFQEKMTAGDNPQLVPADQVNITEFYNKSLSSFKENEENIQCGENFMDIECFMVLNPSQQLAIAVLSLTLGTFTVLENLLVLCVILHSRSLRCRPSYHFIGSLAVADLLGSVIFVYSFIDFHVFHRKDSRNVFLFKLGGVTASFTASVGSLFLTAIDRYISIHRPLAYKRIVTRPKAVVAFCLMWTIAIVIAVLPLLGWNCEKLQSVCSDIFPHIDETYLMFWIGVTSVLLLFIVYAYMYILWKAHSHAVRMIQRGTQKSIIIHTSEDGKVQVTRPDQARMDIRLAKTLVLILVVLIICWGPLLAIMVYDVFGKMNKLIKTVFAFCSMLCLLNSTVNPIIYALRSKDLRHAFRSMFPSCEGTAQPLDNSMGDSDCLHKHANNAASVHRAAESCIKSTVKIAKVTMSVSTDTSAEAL

Cannabinoid receptor 2 [8] = biological target: T3, Cannabinoid receptor 2; assay: Agonist activity at human CB2R expressed in CHO cell membranes after 90 mins by [35S]GTPgammaS assay; format: functional, Membrane
In short: (§4)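 In-house CHO membranes expressing hCB1 or hCB2 (10 µg) in 50 mM Tris-HCl, 3 mM MgCl2, 0.2 mM EDTA, 100 mM NaCl, 0.5% fatty-acid-free BSA, pH 7.4, with 10 μM GDP and 0.1 nM [35S]GTPγS. Incubated 90 min at 30 °C; antagonist pre-incubated 30 min. Nonspecific binding with 10 μM GTPγS; bound label by filtration and counting; ≥3 experiments in triplicate.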

Monoglyceride lipase = biological target: T6, Monoglyceride lipase (Homo sapiens, UniProt Q99685); assay: Inhibition of MAGL in human U937 cells using [glycerol-1,2,3-3H]2-OG as substrate preincubated for 15 mins followed by substrate addition and measured after 15 mins by liquid scintillation spectroscopy; format: cell-based, U-937; in short: as §3
T6 sequence (Q99685 whole entry): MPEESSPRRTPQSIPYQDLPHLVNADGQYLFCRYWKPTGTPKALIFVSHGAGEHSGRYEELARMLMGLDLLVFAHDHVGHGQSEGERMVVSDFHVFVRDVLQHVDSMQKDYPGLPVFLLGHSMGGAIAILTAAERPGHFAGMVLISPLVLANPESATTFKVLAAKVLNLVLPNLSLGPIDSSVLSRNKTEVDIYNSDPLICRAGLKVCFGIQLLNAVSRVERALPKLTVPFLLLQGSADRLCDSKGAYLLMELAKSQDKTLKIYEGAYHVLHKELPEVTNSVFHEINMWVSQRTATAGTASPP

Cannabinoid receptor 1 [9] = biological target: T5, Cannabinoid receptor 1; assay: Agonist activity at human CB1R expressed in CHO cell membranes after 90 mins by [35S]GTPgammaS assay; format: functional, Membrane; in short: as §4
Mus musculus [10] = assay: In vivo agonist activity at CB1R in BALB/c mouse assessed as induction of analgesia at 5 mg/kg, ip measured after 1 hr by hotplate test; format: functional, organism-based
In short: (§5)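 BALB/c mice given 5 mg/kg i.p. in DMSO (20 µL), tested 1 h later. Rectal temperature change from basal; catalepsy by bar test (4 cm bar, 120 s cut-off); locomotion by rotarod latency to fall at 4 rpm (120 s cut-off, 3 trials); analgesia by hot plate at 54-56 °C, first paw lick or shake. n = 5-20 per group.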

Mus musculus [11] = assay: In vivo agonist activity at CB1R in BALB/c mouse assessed as reduction in body temperature at 5 mg/kg, ip measured after 1 hr by tetrad test; format: functional, organism-based; in short: as §5
Cannabinoid receptor 2 [12] = biological target: T3, Cannabinoid receptor 2; assay: Inverse agonist activity at human CB2R expressed in CHO cell membranes after 90 mins by [35S]GTPgammaS assay; format: functional, Membrane; in short: as §4
Mus musculus [13] = assay: In vivo agonist activity at CB1R in BALB/c mouse assessed as catalpesy-like behaviour by measuring increase in immobility time at 5 mg/kg, ip measured after 1 hr by bar test; format: functional, organism-based; in short: as §5
Cannabinoid receptor 1 [14] = biological target: T5, Cannabinoid receptor 1; assay: Antagonist activity at human CB1R expressed in CHO cell membranes preincubated for 30 mins followed by GTPgammaS addition and measured after 90 mins by [35S]GTPgammaS assay; format: functional, Membrane; in short: as §4
Mus musculus [15] = assay: In vivo agonist activity at CB1R in BALB/c mouse assessed as reduction in spontaneous locomotion at 5 mg/kg, ip measured after 1 hr by rotarod test; format: functional, organism-based; in short: as §5

Compound | Activity [1] | Activity [2] | IC50 [3] [nM] | Ratio Ki (Homo sapiens) | IC50 [4] [nM] | Ki (Cannabinoid receptor 2 [5]) [nM] | IC50 [6] [nM] | Ki (Cannabinoid receptor 1 [7]) [nM] | EC50 (Cannabinoid receptor 2 [8]) [nM] | IC50 (Monoglyceride lipase) [nM] | EC50 (Cannabinoid receptor 1 [9]) [nM] | Activity (Mus musculus [10]) | Activity (Mus musculus [11]) | EC50 (Cannabinoid receptor 2 [12]) [nM] | Activity (Mus musculus [13]) | EC50 (Cannabinoid receptor 1 [14]) [nM] | Activity (Mus musculus [15])
CCCCC/C=C\C/C=C\C/C=C\C/C=C\CCCC(=O)NCCCl | Active | Active | – | – | – | – | – | – | – | – | – | – | – | – | – | – | –
Cc1ccc(C(=O)NC2CCCCCC2)c(OCc2ccc(F)cc2)n1 | – | – | > 10000 | 0.49 | > 10000 | 33.9 | > 10000 | 16.6 | 11.6 | > 10000 | 86.2 | – | – | – | – | – | –
Cc1c(-c2ccccc2)cc(C(=O)NC2CCCCCC2)c(=O)n1Cc1ccc(F)cc1 | – | – | > 10000 | – | > 10000 | 5.7 | 560 | 176 | – | > 10000 | – | inactive | inactive | 17 | inactive | 0.36 | inactive
CC(=O)N[C@@H]1[C@@H](O)[C@H](O)[C@@H](CO)O[C@H]1NC(=O)c1cc(Br)c(C)n(Cc2ccc(F)cc2)c1=O | – | – | > 10000 | – | > 10000 | > 10000 | > 10000 | > 10000 | – | > 10000 | – | – | – | – | – | – | –
COc1ccc(-c2cc(C(=O)NC3CCCCCC3)c(OCc3ccc(F)cc3)nc2C)cc1 | – | – | 530 | – | > 10000 | 919 | > 10000 | > 10000 | – | > 10000 | – | – | – | – | – | – | –
Cc1c(Cl)cc(C(=O)NC2CCCCCC2)c(=O)n1Cc1ccc(F)cc1 | – | – | > 10000 | 0.86 | > 10000 | 4.3 | 5900 | 3.7 | 3.3 | > 10000 | 1.12 | – | – | – | – | – | –
CO[C@@H]1O[C@H](CNC(=O)c2cc(Br)c(C)n(Cc3ccc(F)cc3)c2=O)[C@H](O)[C@H](O)[C@H]1O | – | – | > 10000 | – | > 10000 | > 10000 | > 10000 | > 10000 | – | > 10000 | – | – | – | – | – | – | –
